Measured values pooled from the literature.
Compare with care: the assays were run in different laboratories.
Target: TGF-beta receptor type-1 (TGFBR1, Homo sapiens, UniProt P36897)
Sequence (P36897 34-503, as in one of the studies): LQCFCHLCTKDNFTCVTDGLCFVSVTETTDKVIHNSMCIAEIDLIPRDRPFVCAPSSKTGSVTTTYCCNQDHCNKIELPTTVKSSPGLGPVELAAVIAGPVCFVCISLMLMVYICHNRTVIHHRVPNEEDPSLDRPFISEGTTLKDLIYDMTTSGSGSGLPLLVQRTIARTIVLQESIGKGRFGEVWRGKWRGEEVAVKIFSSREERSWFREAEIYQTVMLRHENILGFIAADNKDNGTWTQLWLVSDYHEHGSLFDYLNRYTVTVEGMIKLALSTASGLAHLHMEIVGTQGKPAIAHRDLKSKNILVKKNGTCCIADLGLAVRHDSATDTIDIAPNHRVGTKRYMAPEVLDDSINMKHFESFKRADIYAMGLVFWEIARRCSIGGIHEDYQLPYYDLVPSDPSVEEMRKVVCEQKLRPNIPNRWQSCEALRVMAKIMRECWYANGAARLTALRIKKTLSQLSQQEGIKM

SMILES | assay | setting | remaining binding [%]
CC1CCCN1c1nccc(-c2cnn3ncccc23)n1 (stereo not shown) | binding | 1 µM | 100
CN([C@@H]1CCc2c(CC(=O)O)c3ccccc3n2C1)S(=O)(=O)c1ccc(F)cc1 | cell-free assay, competition with immobilised ligand | 1 µM | 100
O=C(c1ccc(Nc2ncc(Cl)c(-c3cc4ccccc4s3)n2)cc1)N1CCC(N2CCCC2)CC1 | binding, competition with immobilised ligand | 1 µM | 52
F[C@@H]1CCN(c2nccc(-c3cnn4ncccc34)n2)C1 | binding | 1 µM | 100
O=C(c1ccc(Nc2nccc(-c3cc4ccccc4s3)n2)cc1)N1CCC(N2CCCC2)CC1 | binding, competition with immobilised ligand | 1 µM | 91
C[C@@H]1CN(c2ccc3ncc(-c4ccc5[nH]nc(C6CC6)c5c4)n3n2)C[C@H](C)O1 | binding, competition with immobilised ligand | 50 nM | 100
N[C@H]1CCN(c2nccc(-c3cnn4ncccc34)n2)C1 | binding | 1 µM | 100
CNCc1ccccc1-c1csc([C@@H](C)Nc2nc(C)nc3cc(OC)c(OC)cc23)c1 | cell-free assay, competition with immobilised ligand | 1 µM | 74
O=C(NCCCN1CCOCC1)c1ccc(Nc2nccc(-c3cc4ccccc4s3)n2)cc1 | binding, competition with immobilised ligand | 1 µM | 58
C=CC(=O)N1CCC(C(=O)NCC(=O)N2CCN(c3nc(-c4cnc(N)nc4C(F)F)nc(N4CCOCC4)n3)CC2)CC1 | binding, competition with immobilised ligand | 1 µM | 100
O=C(N[C@H]1CCCCC/C=C\C2C[C@@]2(C(=O)O)NC(=O)[C@@H]2C[C@@H](Oc3ccncc3)CN2C1=O)OC1CCCC1 (stereo partly shown) | cell-free assay, competition with immobilised ligand | 1 µM | 100
Nc1ncc2c(n1)-c1c([nH]c3ccc(C#CC4CC4)cc13)CCCC2 | binding, competition with immobilised ligand | 1 µM | 86
O=C(NCC1CCOCC1)c1n[nH]cc1NC(=O)c1c(F)cccc1F | binding, competition with immobilised ligand | 1 µM | 96
C[C@@H](c1ccc(-n2cnc3c(N)ncnc32)cc1)N1CCc2nn(C)c(Cc3ccccc3)c2C1=O | binding, competition with immobilised ligand | 0.1 µM | 82
C[C@@H]1CCN(c2nccc(-c3cnn4ncccc34)n2)C1 | binding | 1 µM | 98
Cc1nc(Cc2cccc(C(F)(F)F)c2)sc1-c1ccc(C(N)=O)nc1 | cell-free assay, competition with immobilised ligand | 1 µM | 90
c1cnn2ncc(-c3ccnc(N4CCC45COC5)n3)c2c1 | binding | 1 µM | 78
COCCOc1nc(-c2ccc(Cl)nc2)nc2c1CN(C(=O)c1ncn3ccccc13)CC2 | cell-free assay, competition with immobilised ligand | 0.1 µM | 100
CNC(=O)[C@@H]1CC[C@@H](n2c(-c3ccc4cnccc4c3)nc3ccc(C(=O)NCc4cccc(C(N)=O)c4)cc32)C1 | binding, competition with immobilised ligand | 1 µM | 88
O=C(Nc1cccnn1)N1CCC(=Cc2cccc(Oc3ccc(C(F)(F)F)cn3)c2)CC1 | cell-free assay, competition with immobilised ligand | 1 µM | 61
CN(C)c1nccc(-c2cnc3ncccn23)n1 | binding | 1 µM | 82
CC(=O)Nc1c(C(C)=O)c(=O)n(C)c2nc(-c3ccc(Cl)cc3Cl)c(-c3ccc(Cl)cc3)cc12 | cell-free assay, competition with immobilised ligand | 1 µM | 82
Cc1cnn2ncc(-c3ccnc(N(C)C)n3)c2c1 | binding | 1 µM | 100
CCOCCn1cc(C(=O)Nc2ccc(-n3nc(-c4cccnc4)cc3C(F)(F)F)cn2)ccc1=O | cell-free assay, competition with immobilised ligand | 1 µM | 100
COc1cnc(Nc2cccc(S(N)(=O)=O)c2)nc1N1CCN(c2ccccc2)CC1 | binding, competition with immobilised ligand | 1 µM | 100
